From PubChem BioAssay
Most compounds without a hit are left out; they make up all but 2.4% or so of the library.
Neddyl block: blocks human cullin neddylation. P61081+Q13564. TR-FRET cullin neddylation, biochemical. inhibition, % at 25 µM. hit rate 0.58% among 360,000. AID 651699; in the data active = inhibition above about 36%
Tb MetRS inh: blocks T. brucei methionyl-tRNA synthetase activity. purified T. brucei MetRS, ATP depletion, Kinase-Glo luminescence. inhibition, % at 11.9 µM. hit rate 0.4% among 360,000. AID 624268;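 active = inhibition above a per-plate cutoff of the control wells' mean inhibition plus 3 SD, cut at about 5.5% in these data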
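Assay system: T. brucei methionyl-tRNA synthetase, purified | Medium: HEPES buffer with MgCl2, KCl, DTT, spermine, BSA, pyrophosphatase | Compound: 11.9 µM single point | Incubation: 15 min enzyme-compound preincubation, 2 h reaction, 10 min detection, 25 °C | Measured by: Kinase-Glo luciferase luminescence reporting remaining unconsumed ATP | Measure: % inhibition normalized to control-well medians | Replication: Singlicate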
PREPL inh: human PREPL enzyme inhibition; Q4J6C6; recombinant PREPL, fluorescence polarization activity-based probe; inhibition, % at 5.96 µM; hit rate 0.68% among 320,000; in the data active = inhibition above about 43%
Target sequence (Q4J6C6 whole entry, looked up): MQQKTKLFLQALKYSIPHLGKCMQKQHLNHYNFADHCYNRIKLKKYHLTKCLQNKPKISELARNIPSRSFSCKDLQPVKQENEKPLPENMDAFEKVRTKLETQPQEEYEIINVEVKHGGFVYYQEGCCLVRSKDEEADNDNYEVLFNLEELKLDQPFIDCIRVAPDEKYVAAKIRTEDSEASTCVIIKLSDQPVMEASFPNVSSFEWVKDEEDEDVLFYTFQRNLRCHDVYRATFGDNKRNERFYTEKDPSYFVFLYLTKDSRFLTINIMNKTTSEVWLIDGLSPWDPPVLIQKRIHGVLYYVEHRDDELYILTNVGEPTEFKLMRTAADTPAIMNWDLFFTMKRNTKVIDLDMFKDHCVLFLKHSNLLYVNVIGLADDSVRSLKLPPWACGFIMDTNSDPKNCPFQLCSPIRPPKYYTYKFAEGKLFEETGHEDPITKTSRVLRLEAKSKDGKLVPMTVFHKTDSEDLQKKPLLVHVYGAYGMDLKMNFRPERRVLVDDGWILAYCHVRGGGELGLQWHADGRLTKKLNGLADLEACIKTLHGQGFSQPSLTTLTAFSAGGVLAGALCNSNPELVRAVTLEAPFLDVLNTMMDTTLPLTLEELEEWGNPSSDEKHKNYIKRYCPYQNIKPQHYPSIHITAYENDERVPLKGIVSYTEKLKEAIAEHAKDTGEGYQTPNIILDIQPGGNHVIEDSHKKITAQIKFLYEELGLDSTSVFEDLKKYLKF
HNF4A DNA FP: change in binding of human HNF4 alpha to DNA | P41235 | HNF4a-FITC DNA binding, fluorescence polarization, 1 h | activity change, % at 10 µM | hit rate 0.3% among 360,000; in the data active = activity change above about 30%, passing the limit was not always enough
Rpn11 inh: blocks the human proteasome subunit Rpn11 | O00487 | human 26S proteasome, Ub4-pepOG fluorescence polarization; 20S core pre-blocked with epoxomicin | inhibition, % at 20 µM | hit rate 0.59% among 360,000 | AID 588493;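 active = inhibition at 20 µM, scaled to each plate's controls, above about 33%, limit read from the data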
CSN inh: CSN deneddylation inhibition | hit rate 0.38% among 360,000 | AID 651999 | Purified CSN, SCF-Nedd8-OG deneddylation, fluorescence polarization | inhibition, % at 12.5 µM;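 active = pattern-corrected inhibition above about 35%, with an unprinted fluorescence ratio check between 0.5 and 1.5, limit read from the data, passing the limit was not always enough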
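Assay system: purified human Csn5 enzyme expressed in HEK293T cells; measure: % inhibition; also added: SCFSkp2-Nedd8OG substrate at 10 nM final; technique: fluorescence polarization; times: reaction 90 min, room temperature; medium: Tris buffer pH 7.5, NaCl, DTT, Tween-20, trehalose, ovalbumin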
Rpn11 inh conf: confirmation of human proteasome Rpn11 inhibitors. shares compounds with Rpn11 inh. purified human 26S proteasome, Ub4-pepOG fluorescence polarization; proteasome pretreated with epoxomicin. inhibition, % at 20 µM. hit rate 29% among 1,900. AID 602318
MMP-2 inh: blocks human MMP-2, flagging nonselective RPN11 hits. shares compounds with Rpn11 inh. recombinant MMP-2, FRET peptide cleavage fluorescence. inhibition, % at 20 µM. hit rate 4% among 1,900. AID 602330;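 also: human MMP-2 activated beforehand with APMA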
Thrombin inh: blocks bovine thrombin, flagging nonselective RPN11 hits; AID 602333; hit rate 13% among 1,900; shares compounds with Rpn11 inh; inhibition, % at 20 µM; bovine thrombin cleavage of Ub4-pepOG, fluorescence polarization;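 active = mean inhibition at least 40% at 20 µM, or signal 3 deviations below plate average, so some actives read negative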
Hits are given with their value; n = inactive; x = no result shown; + = active, no number. Rule as the data show it, unless noted: active = inhibition above about 40%; inactive = the rest.

SMILES	Neddyl block	Tb MetRS inh	PREPL inh	HNF4A DNA FP	Rpn11 inh	CSN inh	Rpn11 inh conf	MMP-2 inh	Thrombin inh
CCC(=O)N1c2ccc(S(=O)(=O)NCCc3ccccc3)cc2CC1C (stereo unspecified)	n	n	n	n	n	n	x	x	x
COc1ccc(NS(=O)(=O)c2cn(C)cn2)cc1	n	n	n	n	n	n	x	x	x
N#CCSc1ccccc1NC(=O)COc1ccc(-c2nnco2)cc1	n	n	n	n	39.8	n	n	n	n
CCCC(=O)N1CCC1(C)C(=O)NS(=O)(=O)c1cc2c(cc1C)CCCS2(=O)=O (stereo unspecified)	n	n	x	n	n	n	x	x	x
CC1CCCN(c2ccc([N+](=O)[O-])s2)C1 (stereo unspecified)	n	n	x	n	52.6	n	n	n	n
Cc1onc(-c2c(F)cccc2Cl)c1C(=O)OCC(=O)c1c[nH]c2ccccc12	n	n	n	n	57.7	n	n	n	n
Clc1cccc(-c2nc3nc4ccccc4nc3n2Cc2ccccc2)c1	n	n	n	n	n	n	x	x	x
Cc1ccc(-n2c(C)cc(-c3csc(N)n3)c2C)cc1	n	n	n	n	n	n	x	x	x
Brc1ccc(-c2nnc(-c3ccco3)o2)cc1	n	n	n	n	n	n	x	x	x
O=C(Nc1ccc(Cl)cc1)Nc1nnc(-c2ccncc2)s1	n	n	n	n	169.8	n	n	n	n
Cc1ccc(S(=O)(=O)NC2=C(N3CCN(c4ccccc4F)CC3)C(=O)c3ccccc3C2=O)cc1	n	n	n	n	n	n	x	x	x
CCOC(=O)c1nnc2cc(-c3ccccc3)nn2c1C	n	n	n	n	46	n	n	n	n
CCCCNC(=O)C(NC(=O)c1cnccn1)C(=O)c1ccccc1 (stereo unspecified)	n	n	x	n	x	n	x	x	x
COc1cc(/C=C2\SC(c3ccc(C)cc3)=NC2=O)cc(OC)c1O	n	n	n	n	47	n	41	n	n
Cn1c(SCC(=O)Nc2cccc(F)c2)nc2c(c1=O)SCC2	n	n	n	n	n	n	x	x	x
CCOC(=O)[C@]12CCC=C1N(Cc1cccc3ccccc13)C(=O)[C@H](CC(=O)NCCCN1CCCC1=O)C2	n	n	x	n	x	n	x	x	x
COc1ccc(CCn2c(N)c(C(=O)NCc3ccco3)c3nc4ccccc4nc32)cc1	x	n	n	n	41.2	n	n	n	n
Cc1cc(/C=C(\C#N)C(=O)NC2CCCCCC2)c(C)[nH]1	n	n	n	n	n	n	x	x	x
O=[N+]([O-])c1ccc(N2CCCCC2)s1	n	n	n	n	54.2	n	43.8	n	n
COc1cc(-c2ccc(Nc3ccccc3C(=O)O)c(OC)c2)ccc1Nc1ccccc1C(=O)O	n	n	x	n	47.7	n	41.0	72.1	n
COc1cc(CNCc2ccccn2)ccc1OCC(N)=O	n	n	n	n	n	n	x	x	x
COc1ccc(C(=O)Nc2ccc(C(=O)Nc3cccnc3)cc2)cc1	n	n	n	n	106.5	n	n	n	n
CCN(CC)CCCNC(=O)c1nn(-c2ccc(OC)cc2OC)c(=O)c2ccccc12	n	n	n	n	47.8	n	n	n	n
COc1ccc(-c2[nH]c(-c3ccc(C)cc3)nc2SCC(=O)Nc2nccs2)cc1	n	n	n	30.2	84.2	n	n	n	n
O=C(O)c1ccccc1N/N=C/C1=C(N2CCOCC2)C(=C\c2ccccc2)/CC1	n	n	n	n	60.3	n	n	n	n
SMILES	Neddyl block	Tb MetRS inh	PREPL inh	HNF4A DNA FP	Rpn11 inh	CSN inh	Rpn11 inh conf	MMP-2 inh	Thrombin inh
COC(=O)C1=C(C)NC(=O)/C1=C\c1cc(C)n(-c2c(C)cccc2C)c1C	n	n	n	n	57.5	n	n	n	n
NC(=O)c1sc2nc(-c3ccccc3)ccc2c1N	n	n	n	n	45.2	n	n	n	n
Cc1nnc(N2CCCC(C(=O)NCc3ccc(OC(C)C)cc3)C2)c2nn(-c3ccccc3)c(C)c12 (stereo unspecified)	x	n	n	n	53.0	n	n	n	n
COc1ccc(/C=N/Nc2ccc([N+](=O)[O-])cc2)cc1Cn1cc([N+](=O)[O-])cn1	n	n	n	n	53.8	n	n	n	n
CCc1cc(C(=O)OC)c(NC(=O)CC2SC(=NC)N(C)C2=O)s1 (stereo unspecified)	n	n	n	n	n	n	x	x	x
COc1ccccc1N1CCN(S(=O)(=O)CCNC(=O)C(C)Oc2ccccc2)CC1 (stereo unspecified)	n	n	x	n	n	n	x	x	x
CC1Cc2ccccc2N1C(=O)c1ccc(N2CCCCC2)c([N+](=O)[O-])c1 (stereo unspecified)	n	n	n	n	33	n	n	n	n
Cc1cc(N)c(NC2=CC(=O)CC(C)(C)C2)cc1C	n	n	n	n	54	n	n	n	n
O=C(COC(=O)CCSc1ccc(F)cc1)NCc1ccc(F)cc1	n	n	n	n	n	n	x	x	x
Cc1ccc(S(=O)(=O)n2cccc2/C=C/[N+](=O)[O-])cc1	n	n	x	n	n	n	x	x	x
O=C(NCc1cc(C(F)(F)F)ccc1Cl)c1cccc2c1C(=O)c1ccc(Cl)cc1S2(=O)=O	x	x	n	x	x	x	x	x	x
Cc1ccccc1N1C(=O)C(Cc2ccc(F)cc2)S/C1=C(\C#N)C(N)=O (stereo unspecified)	n	n	n	n	45.3	n	n	n	n
COc1ccc(OCC(=O)NNC(=O)c2cccs2)cc1	n	n	n	n	125.4	n	n	n	n
Fc1ccccc1-c1nc(-c2ccccc2)no1	n	n	n	n	45.6	n	n	n	n
O=C1/C(=C/c2ccc([N+](=O)[O-])cc2)C=C(c2ccccc2)N1c1ccccc1	n	n	n	n	40.3	n	n	n	n
COc1ccc(-c2cc3ccc(OCC(C)=O)cc3oc2=O)cc1OC	n	n	n	n	n	n	x	x	x
O=C(c1ccco1)N1CCN(c2ncnc3c(-c4ccccc4)nsc23)CC1	n	n	n	n	101.5	n	n	n	n
COc1cccc(/C=N/NC(=O)C(=O)N/N=C/c2cccc(OC)c2OC)c1OC	n	n	n	n	n	n	x	x	x
